From PubChem
Arr AP2 block – human beta-arrestin and AP2 interaction inhibition; FITC-arrestin peptide / GST-AP2 beads, flow cytometry; AP2 beta2 appendage carries R879A mutation; inhibition, % at 10 µM; 340,000 compounds, 0.31% hits; AID 504490;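 active = inhibition above a set limit, near 3 SD of compounds lacking own fluorescence, cut at about 54% in these data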;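 note: plate controls were DMSO wells for no effect and 5 µM unlabelled arrestin peptide for full effect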
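System: GST-tagged AP2 beta2-adaptin appendage (R879A) on 4 µm glutathione beads / Reagent: FITC-arrestin peptide, 50 nM / Detection: HyperCyt-sampled flow cytometry, FL1 channel, ex 488/em 535 nm / Timing: 12 min plus 1 h, RT / Buffer or medium: PBS plus Tween 20 (0.05%) and BSA (0.1%)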
PolyA inh – inhibitors of polyadenylation in S. cerevisiae; S. cerevisiae SKY197-pL101 polyadenylation reporter, beta-gal luminescence; efflux-impaired pdr1/pdr3 knockout yeast; score 100 = 6 SD above DMSO; activity score, % at 12 µM; 300,000 compounds, 0.02% hits; AID 1875;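 active = lowest replicate activity score at least 50, where 100 means six control SD above control mean; inconclusive = lowest score under 50 but half or more replicates reach 50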;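 note: yeast exposed to compound for 9 h at 30 °C; higher score means more reporter readthrough which indicates perturbed polyadenylation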
AHR activator – human AHR activation; AID 2796; P35869; AHR-responsive luciferase reporter cells, luminescence; 320,000 compounds, 2.5% hits; activation, % at 5 µM; in the data active = activation above about 47%;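 note: 0% = vehicle wells and 100% = reference agonist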
Target sequence (P35869 whole entry, looked up): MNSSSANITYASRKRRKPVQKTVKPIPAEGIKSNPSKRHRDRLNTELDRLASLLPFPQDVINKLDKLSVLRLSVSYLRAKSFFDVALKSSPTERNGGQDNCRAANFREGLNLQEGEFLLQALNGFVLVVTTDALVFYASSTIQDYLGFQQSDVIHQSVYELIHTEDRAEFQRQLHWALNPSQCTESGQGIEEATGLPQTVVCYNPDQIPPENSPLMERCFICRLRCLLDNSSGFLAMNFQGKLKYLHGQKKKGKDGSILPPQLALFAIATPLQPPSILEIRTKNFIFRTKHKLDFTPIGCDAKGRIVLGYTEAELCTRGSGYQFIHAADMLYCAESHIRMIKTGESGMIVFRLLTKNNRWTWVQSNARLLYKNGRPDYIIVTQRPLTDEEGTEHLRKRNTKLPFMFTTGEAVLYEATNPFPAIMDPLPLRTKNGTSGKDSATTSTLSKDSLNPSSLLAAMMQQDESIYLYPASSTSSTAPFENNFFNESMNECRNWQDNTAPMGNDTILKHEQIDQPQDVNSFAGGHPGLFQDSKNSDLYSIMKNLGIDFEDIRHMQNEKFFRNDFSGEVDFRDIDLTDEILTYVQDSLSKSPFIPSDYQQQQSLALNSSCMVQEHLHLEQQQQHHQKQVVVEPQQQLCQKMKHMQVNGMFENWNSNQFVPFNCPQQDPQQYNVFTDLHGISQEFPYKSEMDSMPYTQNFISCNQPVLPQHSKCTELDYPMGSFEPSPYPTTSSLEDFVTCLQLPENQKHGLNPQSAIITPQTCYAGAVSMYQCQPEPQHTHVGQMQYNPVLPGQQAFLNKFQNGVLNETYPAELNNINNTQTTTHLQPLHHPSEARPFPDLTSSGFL
A3A deaminase – blocks human APOBEC3A ssDNA deamination | AID 493011 | recombinant A3A, FAM/TAMRA ssDNA deamination fluorescence | 330,000 compounds, 0.41% hits | inhibition, % at 20 µM | P31941;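 active = at least 40% inhibition at 20 µM here, with at most 30% in a related deaminase screen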;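 note: plate controls were A3A with DMSO for no effect and wells lacking A3A enzyme for full effect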
A3G deaminase – blocks human APOBEC3G single-stranded DNA deamination; Q9HC16; recombinant A3G, ssDNA deamination FAM/TAMRA fluorescence; inhibition, % at 20 µM; 330,000 compounds, 0.28% hits; AID 493012;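 active = inhibition of at least 40% at 20 µM, with no more than 30% in the related APOBEC3A deaminase screen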;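 note: plate controls were DMSO wells with A3G for no effect and wells lacking A3G enzyme for full effect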
UCH37 inh – inhibitors of human deubiquitinating enzyme UCH37; purified proteasome/UCH37, Ub-AMC cleavage fluorescence; inhibition, % (no concentration beside the values); 330,000 compounds, 0.33% hits;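 active = mean inhibition over replicate wells above about 20%, limit read from the data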;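 note: 0% = compound-free wells with enzyme and 100% = wells lacking proteasome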
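System: Proteasome-associated human UCH37 deubiquitinase; Input: 0.15 nM proteasome in added enzyme buffer; Also added: Ub-AMC substrate from 1 µM stock; Incubation: 30 min compound-proteasome preincubation then 25 min substrate reaction, room temperature; Detection: fluorescence, ex 355 nm, em 460 nm; Read-out: % inhibition of Ub-AMC cleavage fluorescence; Benchmarks: no-proteasome and no-compound wells.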
UCH37 confirm – UCH37 Ub-AMC cleavage inhibition, confirmed; AID 624100; 480 compounds, 27% hits; inhibition, % at 20 µM; Proteasome-bound UCH37, Ub-AMC cleavage fluorescence; shares compounds with UCH37 inh;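 active = average inhibition over replicates above about 50%, so the earlier screening hit is confirmed, limit read from the data; inactive = the rest, counted as false positives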;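 note: based on cleavage rate fitted by regression over a 30 min kinetic read; 0% = proteasome plus Ub-AMC and 100% = Ub-AMC without proteasome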
Numbers without * were called inactive; ? = inconclusive; . = not tested or not shown; ! = a repeat was not active. In the library only some 3.4% were active in any assay of this set; here they are far more common.

SMILES	Arr AP2 block	PolyA inh	AHR activator	A3A deaminase	A3G deaminase	UCH37 inh	UCH37 confirm
Nc1c2c(=O)[nH]c(O)cc2nn1-c1ccccc1	3	.	.	.	.	31*	23
CC1CCCCC1NC(=O)COC(=O)c1ccc([N+](=O)[O-])o1 (stereo unspecified)	9	.	.	1	-6	30*	1
CC[n+]1c(/C=C/c2c[nH]c3ccccc23)ccc2cc(C)ccc21	-15	.	.	0	-99	29*	42
O=C(COC(=O)c1ccc([N+](=O)[O-])o1)NC1CCCC1	-2	.	0	-1	-4	32*	10
CCCCCc1ccc(OCCOCCn2c[n+](C)c3ccccc32)c(CCCCC)c1	-3	-12	.	.	.	33*	57*
COc1ccc(N2C(=O)C(CC(=O)Nc3ccc(F)cc3)N(CCc3ccc(OC)c(OC)c3)C2=O)cc1 (stereo unspecified)	8	8	-3	-1	-7	2	.
COC(=O)c1c(NC(=O)c2cccnc2)sc(C(=O)N(C)C)c1C	-9	3	16	2	-3	7	.
CC(C)(C)OC(=O)NCc1ccc(CNC(=O)c2[nH]cnc2C(=O)NC2CCN(C(=O)OC(C)(C)C)CC2)cc1	-8	.	1	-3	-11	39*	-16
CC(/C=C/c1ccccc1F)=NNC(=O)c1ccccc1	.	.	.	.	.	7	.
O=C(NN=Cc1ccc(Cl)cc1Cl)c1cccc(N2CCCC2=O)c1	.	.	.	.	.	0	.
C=CCOc1ccc(C=NNc2ccc(S(=O)(=O)Nc3ccccc3C(=O)O)cc2[N+](=O)[O-])cc1OC	20	.	-1	-1	-1	86*	83*
CC(=O)Nc1ccc(SCC(=O)c2cc(C)n(C)c2C)cc1	-3	15	5	2	-2	43*	-3
CSc1nc(Oc2ccc(Cl)cc2)c2sccc2n1	6	-6	1	8	28	36*	16
COc1cc(NC(=S)NC2CC(C)(C)NC(C)(C)C2)c(OC)cc1Cl	23	8	-1	-5	-9	39*	6
N#C/C(=C/c1ccc(N2CCOCC2)o1)C(=O)NC1CCCCC1	28	-15	-7	-2	-14	27*	19
O=C(Nc1cccc([N+](=O)[O-])c1)Nc1cnccn1	-4	-3	9	-4	-3	4	.
O=C(NNc1cc(N2CCOCC2)nc(N2CCOCC2)n1)c1ccc([N+](=O)[O-])cc1	8	14	.	-3	-9	26*	18
CCCCOC(=O)c1ccc(NC(=O)Nc2ccc(OC)c(OC)c2)cc1	-1	-12	1	-1	-7	38*	-16
Cc1ccc(C=Nn2cnnc2)s1	.	.	.	.	.	6	.
CCN(CC)S(=O)(=O)c1ccc(NN=Cc2cc(OC)c(OC)cc2OC)nc1	.	.	.	.	.	-135	.
CC(C)CNC(=O)COc1cccc(C(=O)NCc2ccccc2)c1	2	-3	2	2	0	36*	12
CCOc1nc(Nc2ccc(Cl)cc2)nc(OCC)n1	-13	-13	11	3	3	5	.
O=c1cc(-c2ccco2)nc(-c2cccs2)o1	7	-17	1	-11	-3	43*	19
COc1ccc([N+](=O)[O-])cc1NC(=O)c1ccc(CN(c2ccc(C)c(C)c2)S(C)(=O)=O)cc1	19	-13	-5	-2	-5	47*	-2
CCC(C)(C)c1ccc(OCCCC[n+]2ccc(C)cc2)c(C(C)(C)CC)c1	.	-53	-4	-1	-6	27*	21
SMILES	Arr AP2 block	PolyA inh	AHR activator	A3A deaminase	A3G deaminase	UCH37 inh	UCH37 confirm
CC(Sc1nnc(-c2cccnc2)n1N)C(=O)NCCC1=CCCCC1 (stereo unspecified)	31	.	.	-4	-11	63*	52*
O=[N+]([O-])c1cc2c(cc1C=NNc1nc(Nc3ccccc3)nc(N3CCCCC3)n1)OCO2	.	.	.	.	.	5	.
CC(=NNc1ccc(C#N)cc1[N+](=O)[O-])c1ccc(C)o1	.	.	.	.	.	7	.
CCCOc1ccc(/C(O)=C2/C(=O)C(=O)N(CCN(C)C)C2c2ccc(O)c(OC)c2)cc1 (stereo unspecified)	5	-17	.	.	.	22*	-6
COc1ccccc1NC(=O)CCC(=O)NN=C(C)c1ccc(C)cc1	.	.	.	.	.	-1	.
CCCCCCCCCCCCCCCC[n+]1ccc(C(N)=O)cc1	13	.	1	35	38	68*	71*
C=CCN1C=CC(=C/C=C(/C#N)C(=O)OCC)C=C1	21	0	4	-9	-19	32*	41
COc1ccc(N(C(=O)c2ccc(Cl)cc2)C2=CC3CCC(C2)N3C)cc1 (stereo unspecified)	5	-4	0	-4	-8	42*	0
N#Cc1c(N2CCCC2)nc(N)c2c(N)nc(N3CCCC3)cc12	7	-13	45	-4	-3	31*	1
COc1ccc(N(CC(=O)NN=Cc2ccc(OC3CSC3)cc2)S(=O)(=O)c2ccccc2)cc1	.	.	.	.	.	2	.
CC(=O)Nc1ccc(S(=O)(=O)Oc2ccc(C=N/N=C3/NC(=O)C(CC(=O)O)S3)cc2)cc1 (stereo unspecified)	.	.	.	.	.	13	.
CC1(C)CCCC2=C1CC1C(=O)N(Cc3cccnc3)C(=O)C1C2 (stereo unspecified)	10	3	2	3	3	39*	46
O=C(COc1ccc(C=NNC(=O)c2ccncc2)cc1)Nc1ccccc1	.	.	.	.	.	-89	.
Clc1ccc(-c2ccc(C=NNc3cc(N4CCOCC4)nc(N4CCOCC4)n3)o2)cc1	.	.	.	.	.	-22	.
CCCCCCCCCCCCCCCCn1cc[n+](CC(C)=O)c1	9	.	.	.	.	85*	96*
Cc1ccc(-n2c(=S)[nH]c3c(oc4ccccc43)c2=O)cc1	-8	0	20	-1	5	10	.
COc1cc2c(cc1OC)-c1nnnn1C(C)(C)C2	7	10	-1	5	5	2	.
Cc1cc(O)c(C)c(O)c1C=NNC(=O)c1cccnc1	.	.	.	.	.	7	.
O=C(O)c1cccc(NN=Cc2cccs2)c1	.	.	.	.	.	12	.
COc1cccc(OCc2cc(C=NNc3ccc(C(=O)O)cc3)ccc2OC)c1	.	.	.	.	.	-18	.
COc1ccc(NC(=S)Nc2ccc3nsnc3c2)cc1	37	-18	34	2	2	40*	36
CC(/C=C/c1ccco1)=NNC(=O)CNc1ccccc1C	.	.	.	.	.	5	.
O=C(NNC(=O)c1cc2ccccc2oc1=O)c1ccccc1	-4	13	-2	-1	6	1	.
